Results taken from ChEMBL document CHEMBL1806456, “Chemistry of ecteinascidins. Part 3: preparation of 2'-N-acyl derivatives of ecteinascidin 770 and evaluation of cytotoxicity” (Bioorg Med Chem, 2011).

How the values were obtained:
Type in all cases: functional, cell-based
DU-145 = test: Cytotoxicity against human DU145 cells after 4 days by MTT assay; details: DU-145, 96 h
Procedure, shortened: (§1)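 Cells seeded as single-cell suspension, 2 × 10³ cells/well, onto serially diluted compounds in microplates; cultured 4 d. Viable cells counted with a cell counting kit. IC50 taken as concentration giving 50% growth inhibition relative to untreated control.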

HCT-116 = test: Cytotoxicity against human HCT116 cells after 4 days by MTT assay; details: HCT-116, 96 h; procedure, shortened: as §1
QG-56 = test: Cytotoxicity against human QG56 cells after 4 days by MTT assay; details: QG-56, 96 h; procedure, shortened: as §1

SMILES	IC50 (DU-145)	IC50 (HCT-116)	IC50 (QG-56)
COc1cc2c(cc1O)CCN(C(=O)c1c[nH]c3ccccc13)[C@]21CS[C@@H]2c3c(OC(C)=O)c(C)c4c(c3[C@@H](COC1=O)N1[C@@H]2[C@H]2c3c(cc(C)c(OC)c3O)C[C@@H]([C@@H]1C#N)N2C)OCO4	0.45 nM	0.16 nM	0.46 nM
C=CCOc1cc2c(cc1OC)[C@@]1(CS[C@@H]3c4c(OC(C)=O)c(C)c5c(c4[C@@H](COC1=O)N1[C@@H]3[C@H]3c4c(cc(C)c(OC)c4OCC=C)C[C@@H]([C@@H]1C#N)N3C)OCO5)NCC2	100 nM	54 nM	160 nM
C=CCOc1cc2c(cc1OC)[C@@]1(CS[C@@H]3c4c(OC(C)=O)c(C)c5c(c4[C@@H](COC1=O)N1[C@@H]3[C@H]3c4c(cc(C)c(OC)c4O)C[C@@H]([C@@H]1C#N)N3C)OCO5)NCC2	7.1 nM	2.4 nM	12 nM
C=CCOc1cc2c(cc1OC)[C@@]1(CS[C@@H]3c4c(OC(C)=O)c(C)c5c(c4[C@@H](COC1=O)N1[C@@H]3[C@H]3c4c(cc(C)c(OC)c4OCC=C)C[C@@H]([C@@H]1C#N)N3C)OCO5)N(CC=C)CC2	> 1000 nM	620 nM	> 1000 nM
C=CCN1CCc2cc(O)c(OC)cc2[C@@]12CS[C@@H]1c3c(OC(C)=O)c(C)c4c(c3[C@@H](COC2=O)N2[C@@H]1[C@H]1c3c(cc(C)c(OC)c3O)C[C@@H]([C@@H]2C#N)N1C)OCO4	1.2 nM	0.5 nM	1.8 nM
C=CCOc1cc2c(cc1OC)[C@@]1(CS[C@@H]3c4c(OC(C)=O)c(C)c5c(c4[C@@H](COC1=O)N1[C@@H]3[C@H]3c4c(cc(C)c(OC)c4OCC=C)C[C@@H]([C@@H]1C#N)N3C)OCO5)N(C(=O)c1c[nH]c3ccccc13)CC2	> 1000 nM	0.45 nM	> 1000 nM
C=CCOc1cc2c(cc1OC)[C@@]1(CS[C@@H]3c4c(OC(C)=O)c(C)c5c(c4[C@@H](COC1=O)N1[C@@H]3[C@H]3c4c(cc(C)c(OC)c4OCC=C)C[C@@H]([C@@H]1C#N)N3C)OCO5)N(C(=O)c1ccccc1)CC2	540 nM	190 nM	690 nM
C=CCOc1cc2c(cc1OC)[C@@]1(CS[C@@H]3c4c(OC(C)=O)c(C)c5c(c4[C@@H](COC1=O)N1[C@@H]3[C@H]3c4c(cc(C)c(OC)c4OCC=C)C[C@@H]([C@@H]1C#N)N3C)OCO5)N(C(=O)c1ccc([N+](=O)[O-])cc1)CC2	590 nM	260 nM	790 nM
C=CCOc1cc2c(cc1OC)[C@@]1(CS[C@@H]3c4c(OC(C)=O)c(C)c5c(c4[C@@H](COC1=O)N1[C@@H]3[C@H]3c4c(cc(C)c(OC)c4OCC=C)C[C@@H]([C@@H]1C#N)N3C)OCO5)N(C(=O)c1cccc([N+](=O)[O-])c1)CC2	270 nM	180 nM	520 nM
C=CCOc1cc2c(cc1OC)[C@@]1(CS[C@@H]3c4c(OC(C)=O)c(C)c5c(c4[C@@H](COC1=O)N1[C@@H]3[C@H]3c4c(cc(C)c(OC)c4OCC=C)C[C@@H]([C@@H]1C#N)N3C)OCO5)N(C(=O)c1ccncc1)CC2	590 nM	280 nM	790 nM
C=CCOc1cc2c(cc1OC)[C@@]1(CS[C@@H]3c4c(OC(C)=O)c(C)c5c(c4[C@@H](COC1=O)N1[C@@H]3[C@H]3c4c(cc(C)c(OC)c4OCC=C)C[C@@H]([C@@H]1C#N)N3C)OCO5)N(C(=O)c1cccnc1)CC2	680 nM	390 nM	> 1000 nM
C=CCOc1cc2c(cc1OC)[C@@]1(CS[C@@H]3c4c(OC(C)=O)c(C)c5c(c4[C@@H](COC1=O)N1[C@@H]3[C@H]3c4c(cc(C)c(OC)c4OCC=C)C[C@@H]([C@@H]1C#N)N3C)OCO5)N(C(=O)c1ccnc3ccccc13)CC2	420 nM	310 nM	420 nM
C=CCOc1cc2c(cc1OC)[C@@]1(CS[C@@H]3c4c(OC(C)=O)c(C)c5c(c4[C@@H](COC1=O)N1[C@@H]3[C@H]3c4c(cc(C)c(OC)c4OCC=C)C[C@@H]([C@@H]1C#N)N3C)OCO5)N(C(=O)c1cccc3ncccc13)CC2	550 nM	320 nM	640 nM
C=CCOc1cc2c(cc1OC)[C@@]1(CS[C@@H]3c4c(OC(C)=O)c(C)c5c(c4[C@@H](COC1=O)N1[C@@H]3[C@H]3c4c(cc(C)c(OC)c4OCC=C)C[C@@H]([C@@H]1C#N)N3C)OCO5)N(C(=O)c1ccc3ncccc3c1)CC2	180 nM	150 nM	260 nM
C=CCOc1cc2c(cc1OC)[C@@]1(CS[C@@H]3c4c(OC(C)=O)c(C)c5c(c4[C@@H](COC1=O)N1[C@@H]3[C@H]3c4c(cc(C)c(OC)c4OCC=C)C[C@@H]([C@@H]1C#N)N3C)OCO5)N(C(=O)c1ccc(Br)cc1)CC2	730 nM	480 nM	> 1000 nM
C=CCOc1cc2c(cc1OC)[C@@]1(CS[C@@H]3c4c(OC(C)=O)c(C)c5c(c4[C@@H](COC1=O)N1[C@@H]3[C@H]3c4c(cc(C)c(OC)c4OCC=C)C[C@@H]([C@@H]1C#N)N3C)OCO5)N(C(=O)c1ccccc1Br)CC2	> 1000 nM	> 1000 nM	> 1000 nM
COc1cc2c(cc1O)CCN(C(=O)c1ccccc1)[C@]21CS[C@@H]2c3c(OC(C)=O)c(C)c4c(c3[C@@H](COC1=O)N1[C@@H]2[C@H]2c3c(cc(C)c(OC)c3O)C[C@@H]([C@@H]1C#N)N2C)OCO4	1.1 nM	0.37 nM	1 nM
COc1cc2c(cc1O)CCN(C(=O)c1ccc([N+](=O)[O-])cc1)[C@]21CS[C@@H]2c3c(OC(C)=O)c(C)c4c(c3[C@@H](COC1=O)N1[C@@H]2[C@H]2c3c(cc(C)c(OC)c3O)C[C@@H]([C@@H]1C#N)N2C)OCO4	1 nM	0.38 nM	1.1 nM
COc1cc2c(cc1O)CCN(C(=O)c1cccc([N+](=O)[O-])c1)[C@]21CS[C@@H]2c3c(OC(C)=O)c(C)c4c(c3[C@@H](COC1=O)N1[C@@H]2[C@H]2c3c(cc(C)c(OC)c3O)C[C@@H]([C@@H]1C#N)N2C)OCO4	0.73 nM	0.14 nM	0.43 nM
COc1cc2c(cc1O)CCN(C(=O)c1ccncc1)[C@]21CS[C@@H]2c3c(OC(C)=O)c(C)c4c(c3[C@@H](COC1=O)N1[C@@H]2[C@H]2c3c(cc(C)c(OC)c3O)C[C@@H]([C@@H]1C#N)N2C)OCO4	0.3 nM	0.045 nM	0.2 nM
COc1cc2c(cc1O)CCN(C(=O)c1cccnc1)[C@]21CS[C@@H]2c3c(OC(C)=O)c(C)c4c(c3[C@@H](COC1=O)N1[C@@H]2[C@H]2c3c(cc(C)c(OC)c3O)C[C@@H]([C@@H]1C#N)N2C)OCO4	0.72 nM	0.13 nM	0.4 nM
COc1cc2c(cc1O)CCN(C(=O)c1ccnc3ccccc13)[C@]21CS[C@@H]2c3c(OC(C)=O)c(C)c4c(c3[C@@H](COC1=O)N1[C@@H]2[C@H]2c3c(cc(C)c(OC)c3O)C[C@@H]([C@@H]1C#N)N2C)OCO4	0.16 nM	0.067 nM	0.23 nM
COc1cc2c(cc1O)CCN(C(=O)c1cccc3ncccc13)[C@]21CS[C@@H]2c3c(OC(C)=O)c(C)c4c(c3[C@@H](COC1=O)N1[C@@H]2[C@H]2c3c(cc(C)c(OC)c3O)C[C@@H]([C@@H]1C#N)N2C)OCO4	0.92 nM	0.086 nM	0.36 nM
COc1cc2c(cc1O)CCN(C(=O)c1ccc3ncccc3c1)[C@]21CS[C@@H]2c3c(OC(C)=O)c(C)c4c(c3[C@@H](COC1=O)N1[C@@H]2[C@H]2c3c(cc(C)c(OC)c3O)C[C@@H]([C@@H]1C#N)N2C)OCO4	0.043 nM	0.045 nM	0.16 nM
C=CCOc1cc2c(cc1OC)[C@@]1(CS[C@@H]3c4c(OC(C)=O)c(C)c5c(c4[C@@H](COC1=O)N1[C@@H]3[C@H]3c4c(cc(C)c(OC)c4OCC=C)C[C@@H]([C@@H]1C#N)N3C)OCO5)N(C(=O)/C=C/c1ccccc1)CC2	> 1000 nM	630 nM	> 1000 nM
C=CCOc1cc2c(cc1OC)[C@@]1(CS[C@@H]3c4c(OC(C)=O)c(C)c5c(c4[C@@H](COC1=O)N1[C@@H]3[C@H]3c4c(cc(C)c(OC)c4OCC=C)C[C@@H]([C@@H]1C#N)N3C)OCO5)N(C(=O)/C=C/c1ccc([N+](=O)[O-])cc1)CC2	7500 nM	520 nM	8500 nM
COc1cc2c(cc1O)CCN(C(=O)/C=C/c1ccccc1)[C@]21CS[C@@H]2c3c(OC(C)=O)c(C)c4c(c3[C@@H](COC1=O)N1[C@@H]2[C@H]2c3c(cc(C)c(OC)c3O)C[C@@H]([C@@H]1C#N)N2C)OCO4	0.24 nM	0.053 nM	0.33 nM
COc1cc2c(cc1O)CCN(C(=O)/C=C/c1ccc([N+](=O)[O-])cc1)[C@]21CS[C@@H]2c3c(OC(C)=O)c(C)c4c(c3[C@@H](COC1=O)N1[C@@H]2[C@H]2c3c(cc(C)c(OC)c3O)C[C@@H]([C@@H]1C#N)N2C)OCO4	0.81 nM	0.6 nM	2.4 nM
C=CCOc1c(OC)c(C)cc2c1[C@@H]1[C@@H]3[C@@H]4SC[C@]5(C(=O)OC[C@H](c6c7c(c(C)c(OC(C)=O)c64)OCO7)N3[C@@H](C#N)[C@H](C2)N1C)c1cc(OC)c(O)cc1CCN5C(=O)/C=C/c1ccc([N+](=O)[O-])cc1	5 nM	2.7 nM	9.8 nM
COc1cc2c(cc1O)CCN[C@]21CS[C@@H]2c3c(OC(C)=O)c(C)c4c(c3[C@H](COC1=O)N1[C@@H]2[C@H]2c3c(cc(C)c(OC)c3O)C[C@@H]([C@@H]1C#N)N2C)OCO4 [ECTEINASCIDIN 770]	0.81 nM	0.6 nM	2.4 nM
